Assay outcomes from PubChem.
SUMO1-SIM PPI: modulators of SUMO1 protein-protein interactions, primary screen, biochemical, uHTS. AID 602429, 2012. inhibition, % at 20 µM. SUMO1 binding to a labelled peptide, TR-FRET, 1 h. 360,000 tested, 0.33% active. Small ubiquitin-related modifier 1 (Homo sapiens), P63165; in the data active means inhibition above about 37%
Target sequence (P63165 whole entry, looked up): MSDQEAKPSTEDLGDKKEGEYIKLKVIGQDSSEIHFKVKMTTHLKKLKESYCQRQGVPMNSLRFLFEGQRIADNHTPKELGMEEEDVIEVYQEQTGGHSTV
Scp-1 inhibitor: Scp-1 phosphatase inhibitors, primary screen, biochemical, colorimetric, uHTS; Carboxy-terminal domain RNA polymerase II polypeptide A small phosphatase 1 (Homo …; Recombinant Scp1, phosphopeptide, malachite green phosphate absorbance; inhibition, % at 20 µM; 340,000 tested, 0.88% active; AID 493091, 2011;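 active means inhibition above about 50% at 20 µM, limit read from the data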;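 further: plate controls were DMSO wells with enzyme for no effect and wells lacking enzyme for full effect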
Target sequence (Q9GZU7 76-261 limits assumed): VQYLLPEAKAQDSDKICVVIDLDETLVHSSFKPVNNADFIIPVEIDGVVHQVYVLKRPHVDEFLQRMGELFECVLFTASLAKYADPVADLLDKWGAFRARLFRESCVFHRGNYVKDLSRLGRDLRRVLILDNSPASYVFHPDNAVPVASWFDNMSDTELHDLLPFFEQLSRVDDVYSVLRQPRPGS
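System: SCP-1 catalytic domain; Reagent: Phospho 17-mer peptide substrate; Doses: one concentration, 20 µM, with 1.0% DMSO; Incubation: 45 min room-temperature reaction, 5 min colour, 30 min stabiliser; Signal: Phosphate-binding colour reagent, absorbance read at 630 nm.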
LMPTP inh: LMPTP phosphatase inhibitors, primary screen, biochemical, fluorescence intensity, uHTS; inhibition, % at 20 µM; Low molecular weight phosphotyrosine protein phosphatase (Homo sapiens), P24666; recombinant LMPTP-A, OMFP fluorogenic substrate; AID 651560, 2012; 360,000 tested, 0.22% active;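 active means compounds that cut the enzyme signal by at least half of the control window in the single-dose screen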;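 further: plate controls were DMSO wells with enzyme plus substrate for no effect and substrate without enzyme for full effect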
Target sequence (P24666 whole entry, looked up): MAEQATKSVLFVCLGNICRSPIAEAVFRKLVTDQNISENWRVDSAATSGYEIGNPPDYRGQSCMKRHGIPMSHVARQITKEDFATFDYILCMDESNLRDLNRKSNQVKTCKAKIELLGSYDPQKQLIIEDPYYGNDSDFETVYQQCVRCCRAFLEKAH
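test system = LMPTP-A | amount = 0.625 nM LMPTP-A final | reagent = fluorogenic phosphatase substrate OMFP at 400 µM final | incubation = 50 min at room temperature | benchmarks = no-enzyme low control, uninhibited high control | medium = Bis-Tris pH 6.0, DTT, detergent | signal = fluorescence intensity of OMFP turnover product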
DNMT1 inh: human DNMT1 methyltransferase inhibitors, primary screen, biochemical, molecular beacon, fluorescence, HinP1I cleavage, uHTS; 360,000 tested, 0.83% active; inhibition (reported as % activation of signal), % at 10 µM; AID 588458, 2011; in the data active means inhibition above about 50%
STEP inh: STEP phosphatase inhibitors, primary screen, biochemical, fluorescence intensity, uHTS; 360,000 tested, 0.25% active; recombinant STEP, OMFP fluorogenic substrate; Tyrosine-protein phosphatase non-receptor type 5 (Homo sapiens), P54829; inhibition, % at 20 µM;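 active means inhibition at 20 µM, scaled per plate between control wells, above about 37%, limit read from the data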;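 further: 0% = DMSO with enzyme and substrate and 100% = substrate only without enzyme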
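System: STEP phosphatase, cell-free reaction; Buffer or medium: Bis-Tris pH 6.0 buffer with DTT, detergent; Incubation: 20 min at room temperature, dark; Measured by: fluorescence, 480/540 nm.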
Casp6 inh: human caspase-6 inhibitors, primary screen, biochemical, VEID-R110 fluorescence, single point, set 2; 350,000 tested, 0.53% active; inhibition, % at 12.5 µM; P55212; purified caspase-6, Z-VEID-R110 cleavage fluorescence; AID 686996, 2013;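 active means mean inhibition across replicates at least about 35%, with every replicate also reaching that limit, limit read from the data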;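 further: 0% = median of neutral control wells and 100% = no fluorescence left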
STEP conf: STEP phosphatase inhibitor hit confirmation, biochemical, fluorescence intensity, single concentration; shares compounds with STEP inh; recombinant STEP, OMFP fluorogenic substrate; inhibition, % at 20 µM; 520 tested, 32% active; AID 623866, 2012; call rule not given here;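 further: 0% = enzyme with substrate plus DMSO and 100% = substrate without enzyme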
An asterisk follows results filed as active; . = no result shown. A selection: hits, their analogues and other compounds. The true share with any hit is near 1.7%.

SMILES | SUMO1-SIM PPI | Scp-1 inhibitor | LMPTP inh | DNMT1 inh | STEP inh | Casp6 inh | STEP conf
Cc1csc(NC(=O)CCCC(=O)O)c1-c1nc2ccccc2s1 | 12.2 | 33.0 | 0.9 | 1.3 | 92.7* | 1.9 | -6.6
COc1ccc(NC(=O)c2cc(=O)c3ccccc3o2)cc1Cl | 8.4 | 36.0 | 0.7 | 17.7 | 41.8* | 1.7 | 27.8*
O=C(COc1ccccc1Cl)NCCCNC(=O)c1ccncc1 | 3.0 | 8.9 | -0.8 | -0.9 | -1.5 | -0.9 | .
CCN(Cc1ccccc1)C(=O)CCNS(=O)(=O)c1cc(Br)cnc1N | -2.3 | -2.2 | 0.0 | 0.8 | 1.9 | -4.2 | .
COc1cccc(C2CC3(CC(C)(C)NC(=S)N3)Oc3cc(O)ccc32)c1 (stereo not given) | 2.5 | -1.3 | 0.7 | 9.5 | 112.1* | . | -4.8
COc1ccccc1N1CCN(CC(O)COCc2cccs2)CC1 (stereo not given) | -1.9 | -3.4 | -1.8 | -0.1 | -0.8 | -0.2 | .
O=C(CCN1CCC(c2ccc(Cl)s2)=N1)c1ccc(Cl)s1 | 6.1 | -0.8 | 11.6 | 19.5 | 58.2* | -4.3 | -0.7
Cc1ccc(NC(=S)NNC(C)(C)C)cc1 | 4.5 | -11.2 | -0.9 | -0.6 | 3.1 | -4.9 | .
NS(=O)(=O)c1ccc(NC(=S)NCCc2ccccc2)cc1 | -0.2 | -21.5 | 0.1 | 2.0 | 52.1* | 3.8 | 37.7*
COc1ccc2c(c1)C(=O)[C@H](O)[C@@H](c1ccc(OC)c(Br)c1)O2 | . | -6.2 | . | . | . | -0.2 | .
CCC[C@@H](CN1CCC[C@H]1CN1C(N)=NC[C@@H]1Cc1ccccc1)N1C[C@@H]([C@H](C)CC)N(CCc2ccc(Cl)c(Cl)c2)C1=N | -68.3 | 10.3 | 17.3 | 13.7 | 3.9 | . | .
Cc1ccc(NC(=O)CSc2nn(-c3ccccc3)c(=S)s2)cc1S(=O)(=O)N(C)C | -0.8 | -11.2 | 2.6 | -9.6 | 2.9 | . | .
COc1cc(/C=N/NC(=O)c2cc(-c3ccc4c(c3)OCO4)n[nH]2)ccc1O | 5.9 | -0.8 | 1.2 | 1.4 | -0.8 | 1.8 | .
CCCCNC(=O)c1cc2c(=O)n3cccc(C)c3nc2s1 | -6.6 | 1.4 | -0.1 | 1.3 | -1.3 | 2.1 | .
COc1ccccc1C(=O)Nc1nc2cc3c(cc2s1)OCCO3 | 1.7 | -4.8 | 0.1 | 17.4 | 6.2 | . | .
O=C(N/N=C/c1ccc(OC(=O)c2cccc(F)c2)cc1)c1cccnc1 | 20.7 | 19.9 | 56.9* | 48.5 | 98.5* | -2.2 | 2.1
CC1O[C@@H](O[C@H](C)CC[C@@H](C)O)C(O)C[C@H]1O (stereo not given in full) | -3.3 | -6.5 | -0.9 | 1.7 | 0.3 | 0.9 | .
O=c1c2c3c(sc2nc2n1CCCCC2)CCCCC3 | -0.5 | . | -0.1 | -1.9 | 1.9 | . | .
COc1cc(N=Nc2ccc(C(=O)N(C)C)cc2)c(C)cc1N | -43.8 | 21.8 | 2.6 | 1.0 | 2.3 | -1.0 | .
COc1ccc(N(C(=O)C(C)C)S(=O)(=O)c2cccs2)cc1 | -0.7 | -6.1 | -0.6 | -2.1 | 43.8* | . | 9.8
NC(=O)CSc1nnc(-c2ccco2)n1N | 3.9 | -1.7 | -2.1 | 2.3 | -4.0 | . | .
CN(C)c1ccc(C(=O)OCC(=O)N2CCOCC2)cc1 | 1.7 | -2.5 | -0.5 | 3.9 | -1.9 | -0.1 | .
CCN1CCN(CCCN(Cc2ccco2)C(=S)Nc2cc(Cl)ccc2C)CC1 | 0.3 | -5.2 | -3.3 | -0.5 | 40.6* | -19.4 | 12.2
CC(C)OCCCNC(=S)Nc1ccc(S(N)(=O)=O)cc1 | 1.6 | -0.8 | -1.5 | 2.1 | 82.9* | -2.3 | 36.0*
